Series [1] can be described thus: Drug metabolism in pH 7.5 PBS assessed as nitric oxide release at 50 uM measured after 90 mins in presence of L-cysteine by 2,3-diaminonaphthalene-based fluorescence assay. In outline: (§1)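 Compound incubated 90 min at 37 °C in PBS pH 7.5 alone, with human plasma, with 50 μM K3[Fe(CN)6], or with 5 mM L-cysteine. Nitrite reacted with 2,3-diaminonaphthalene under acid to give fluorescent naphthotriazole; HgCl2 added to release S-nitrosothiol-bound NO. Release given as % of 1 mol NO/mol compound; 3−4 experiments in duplicate (n = 6−8), mean ± SEM.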

Series [2] in a line: Drug metabolism in pH 7.5 PBS assessed as free nitrite level at 50 uM measured after 90 mins in presence of L-cysteine by 2,3-diaminonaphthalene-based fluorescence assay. In outline: as §1
The subject of series [3] is A2058. The series can be described thus: Antiproliferative activity against human A2058 cells assessed as cell viability at 50 uM measured after 24 hrs by celltiter-blue assay relative to control. The class given is functional. The conditions noted are these: A2058, 24 h, read-out: Activity. In outline:
(§2)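 Human melanoma cells seeded at 8.5 × 10^4 cells/well in 96-well plates and treated 24 h with test compound (up to 50 μM) against a DMSO control; viability read as in the group's earlier method. Three to five independent experiments (n = 9−15); mean ± SEM, ANOVA with Bonferroni post hoc test vs DMSO.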

Series [4] is described as follows: Drug metabolism in pH 7.5 PBS assessed as S-nitroso-thiol level at 50 uM measured after 90 mins in presence of L-cysteine by 2,3-diaminonaphthalene-based fluorescence assay. Summed up:
as §1

A short description of series [5]: Drug metabolism in pH 7.5 PBS assessed as nitric oxide release at 50 uM measured after 90 mins in presence of […] by 2,3-diaminonaphthalene-based fluorescence assay.
The next series deals with Estrogen receptor beta (Homo sapiens, UniProt Q92731).
For another series, the target named is T1, Estrogen receptor (Homo sapiens, UniProt P03372).
T1 sequence (P03372 whole entry): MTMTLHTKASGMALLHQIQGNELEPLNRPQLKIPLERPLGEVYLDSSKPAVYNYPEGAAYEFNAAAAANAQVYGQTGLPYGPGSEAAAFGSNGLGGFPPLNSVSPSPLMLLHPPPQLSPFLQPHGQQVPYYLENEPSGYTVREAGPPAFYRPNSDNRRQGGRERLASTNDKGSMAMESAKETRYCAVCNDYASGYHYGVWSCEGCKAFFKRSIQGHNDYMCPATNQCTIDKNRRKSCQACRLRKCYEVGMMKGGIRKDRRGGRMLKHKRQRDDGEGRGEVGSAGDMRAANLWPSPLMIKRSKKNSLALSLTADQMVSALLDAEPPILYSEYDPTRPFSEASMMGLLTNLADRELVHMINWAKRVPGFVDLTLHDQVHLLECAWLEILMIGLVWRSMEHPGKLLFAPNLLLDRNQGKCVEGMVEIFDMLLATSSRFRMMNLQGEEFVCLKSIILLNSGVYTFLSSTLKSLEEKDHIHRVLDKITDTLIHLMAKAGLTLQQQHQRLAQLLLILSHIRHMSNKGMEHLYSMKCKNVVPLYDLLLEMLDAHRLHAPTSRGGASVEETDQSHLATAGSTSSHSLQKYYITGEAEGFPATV

In series [6] the test system is MEL-JUSO. The series can be described thus: Antiproliferative activity against human MelJuSo cells assessed as cell viability at 50 uM measured after 24 hrs by celltiter-blue assay relative to control. The class given is functional. Conditions: read-out: Activity. Summed up:
as §2
On the technique in general: Alamar Blue is a resazurin reagent that responds to reducing activity.

Series [7] in a line: Drug metabolism in pH 7.5 PBS assessed as nitric oxide release at 50 uM measured after 90 mins in presence of K3[Fe(CN)6] by 2,3-diaminonaphthalene-based fluorescence assay. In outline: as §1
Series [8] deals with MEL-JUSO. The series is described as follows: Antiproliferative activity against human MelJuSo cells assessed as reduction in cell viability measured after 24 hrs by celltiter-blue assay. It is filed as functional, cell-based. Summed up:
as §2

Series [9] has as its system A2058. The series is described as follows: Antiproliferative activity against human A2058 cells assessed as reduction in cell viability measured after 24 hrs by celltiter-blue assay. The class given is functional, cell-based. Conditions: A2058, 24 h. Summed up: as §2
Series [10] has as its system MDA-MB-231. The series is described as follows: Antiproliferative activity against human MDA-MB-231 cells assessed as cell viability at 50 uM measured after 24 hrs by celltiter-blue assay relative to control. Conditions: MDA-MB-231, 24 h, read-out: Activity. The class given is functional. In outline:
(§3)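 Breast adenocarcinoma lines: MCF-7 grown in Leibovitz's L-15 with 10% FCS and 1% pen/strep without CO2; MDA-MB-231 grown in DMEM with 10% FCS and 1% pen/strep at 5% CO2; both at 37 °C. Viability measured after 24 h treatment at 50 μM vs DMSO. Three independent experiments (n = 9); mean ± SEM, ANOVA/Bonferroni.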

Series [11] can be described thus: Stability of the compound in human whole blood measured after 6 hrs by HPLC analysis. It is filed as ADME, tissue-based. Summed up:
(§4)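 Compound incubated 0 to 6 h in human whole blood at 37 °C; proteins precipitated 1:2 (v/v); supernatant analysed by reversed-phase C18 HPLC at 254 nm, water/MeCN gradient with 0.1% TFA, 3.0 mL/min at 50 °C.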

Series [12] has as its system A2058. The series can be described thus: Antiproliferative activity against human A2058 cells assessed as reduction in number of proliferating cells at 25 uM measured after 48 hrs by cell counting analysis. The class given is functional, cell-based. Summed up: (§5)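 A2058 cells plated at 0.5 × 10^6 (24 h) or 0.35 × 10^6 (48 h) per well, Mel-Juso at 0.6 × 10^6 or 0.45 × 10^6. After 24 h cells were treated with 0−50 μM, DMSO as control, then counted electronically after 24 or 48 h. Three independent experiments; mean ± SEM, ANOVA/Bonferroni vs DMSO.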

Series [13] can be described thus: Retention time of the compound in human whole blood by HPLC analysis. The class given is ADME, tissue-based. Summed up: as §4
Series [14] relates to MEL-JUSO. The series can be described thus: Antiproliferative activity against human MelJuSo cells assessed as reduction in number of proliferating cells at 25 uM measured after 48 hrs by cell counting analysis. The class given is functional, cell-based. In outline: as §5
In series [15] the test system is MCF7. The series is described as follows: Antiproliferative activity against human MCF7 cells assessed as reduction in number of proliferating cells measured after 48 hrs by cell counting analysis. The class given is functional, cell-based. In outline: (§6)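 MCF-7 (L-15 with 10% FCS, no CO2) and MDA-MB-231 (DMEM with 10% FCS, 5% CO2) treated 48 h with test compound over a concentration range, DMSO as control; proliferating cells counted. Four independent experiments (n = 8); mean ± SEM, ANOVA with Bonferroni post hoc test vs DMSO.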

In series [16] the test system is MDA-MB-231. The series can be described thus: Antiproliferative activity against human MDA-MB-231 cells assessed as reduction in number of proliferating cells measured after 48 hrs by cell counting analysis. The class given is functional, cell-based. Summed up: as §6
Series [17] in a line: Effect on ER/PI3K pathway in HUVEC assessed as upregulation of COX2 expression measured after 24 hrs by Western blot analysis. It is filed as ADME, cell-based. The conditions noted are these: human. In outline: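 HUVEC treated 24 h with test compounds at various concentrations, with tamoxifen or 17β-estradiol as references, vs DMSO; COX-2 protein detected by Western blotting. Four independent experiments.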
On the technique in general: A western blot detects proteins with antibodies after separation by electrophoresis.

Series [18] concerns HUVEC. The series can be described thus: Cytotoxicity against HUVEC assessed as reduction in cell viability measured after 24 hrs by celltiter-blue assay. The class given is cell-based. The conditions noted are these: Homo sapiens. In outline:
(§7)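 HUVEC grown in endothelial cell growth medium at 37 °C, seeded at 7 × 10^4 cells/well in 96-well plates, treated 24 h with test compound up to 50 μM, DMSO as control; viability read as in the group's earlier method.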

The test system of series [19] is MCF7. The series is described as follows: Antiproliferative activity against human MCF7 cells assessed as cell viability at 50 uM measured after 24 hrs by celltiter-blue assay relative to control. The class given is functional. Conditions: MCF7, 24 h, read-out: Activity. Summed up:
as §3

In series [20] the test system is HUVEC. The series is described as follows: Cytotoxicity against HUVEC assessed as cell viability at 50 uM measured after 24 hrs by celltiter-blue assay. It is filed as cell-based. The conditions noted are these: human, huvec, 24 h, 50 µM; BLD = below limit of detection. Summed up: as §7

Calls of active or inactive are those of the source. The calls are words filed in the database; no cut-off is given here. Some results are limits rather than exact numbers.

Estrogen receptor beta, sequence (Q92731 whole entry): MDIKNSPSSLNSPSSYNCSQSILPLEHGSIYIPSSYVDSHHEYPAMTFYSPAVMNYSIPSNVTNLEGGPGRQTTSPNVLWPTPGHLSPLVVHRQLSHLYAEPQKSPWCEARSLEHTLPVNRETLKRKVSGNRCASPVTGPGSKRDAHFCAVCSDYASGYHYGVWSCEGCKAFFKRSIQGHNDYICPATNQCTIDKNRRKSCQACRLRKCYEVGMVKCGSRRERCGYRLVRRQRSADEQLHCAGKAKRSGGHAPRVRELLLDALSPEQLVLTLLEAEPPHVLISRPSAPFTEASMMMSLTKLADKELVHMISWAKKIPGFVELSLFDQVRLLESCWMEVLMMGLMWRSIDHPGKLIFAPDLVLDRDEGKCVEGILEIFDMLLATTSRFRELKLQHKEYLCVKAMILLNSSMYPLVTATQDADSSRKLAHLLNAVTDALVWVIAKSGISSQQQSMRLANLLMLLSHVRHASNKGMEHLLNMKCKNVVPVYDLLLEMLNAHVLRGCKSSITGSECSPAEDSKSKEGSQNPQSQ

`CS(=O)(=O)c1ccc(C(CCCO[N+](=O)[O-])=C(c2ccc(F)cc2)c2ccc(F)cc2)cc1`: the Drug metabolism in series [1] worked out at 2%; in [2], 0.1%; in series [4] it was 1.9%; in [5] it was 2.2%; in series [7], 0.1%. Further, the viability at 50 µM with A2058 [3] is 107%; in the series on MEL-JUSO [6] it was 91.5%. Besides, the IC50 on Estrogen receptor beta and at Estrogen receptor was more than 5 µM each time.
Turning to `CS(=O)(=O)c1ccc(C(CCCO)=C(c2ccccc2)c2ccccc2)cc1`, the viability at 50 µM in the series on A2058 [3] worked out at 63%; with MEL-JUSO [6], 52.7%. The IC50 (as a rule, the point on the concentration scale where inhibition reaches its midpoint) against Estrogen receptor beta is 1.5 µM; at Estrogen receptor, more than 5 µM.
Regarding `CS(=O)(=O)c1ccc(C(CCCO)=C(c2ccc(F)cc2)c2ccc(F)cc2)cc1`, the EC50 (commonly the midpoint of the concentration-response curve) in the series with MEL-JUSO [8] is 36.3 µM; with A2058 [9], 27.5 µM. Also, the viability at 50 µM with A2058 [3] amounted to 47.6%; in the series with MEL-JUSO [6], 31.4%. Besides, the values for the IC50 against Estrogen receptor beta and on Estrogen receptor were 3 µM and more than 5 µM, respectively.
Turning to `O=S(=O)(NO)c1ccccc1`, the Drug metabolism is 3.6% in [1]; 0.3% in series [2]; 3.3% in series [4]; 33.5% in series [5]; 48.3% in [7].
In the case of `CS(=O)(=O)c1ccc(C(CCCCO[N+](=O)[O-])=C(c2ccccc2)c2ccccc2)cc1`, the Drug metabolism is 0.5% in series [1]; 0.9% in series [2]; 0.4% in series [4]; 0.1% in series [5]; 1.1% in series [7]. The results for the viability at 50 µM with A2058 [3] and with MEL-JUSO [6] were 120% and 87.1%, respectively. For the same compound, the IC50 was 1.3 µM against Estrogen receptor beta and more than 5 µM against Estrogen receptor.
As for `CS(=O)(=O)c1ccc(C(CCCCO)=C(c2ccc(F)cc2)c2ccc(F)cc2)cc1`, the viability at 50 µM in the series with MDA-MB-231 [10] is 86.4%; in the series with A2058 [3], 17%; in the series on MEL-JUSO [6], 20.5%; in the series on MCF7 [19], 72.2%. Further, the Stability result in series [11] was “Stable”. Further, the result in the series on A2058 [12] and with MEL-JUSO [14] was Active. The EC50 was determined as 34.9 µM with MEL-JUSO [8], 19.6 µM in the series on HUVEC [18] and 39.9 µM with A2058 [9]. For the same compound, the Retention_time in [13] turned out to be 14.5 min. The Activity result in the series on MCF7 [15] is “Dose-dependent effect”; in the series on MDA-MB-231 [16], “Dose-dependent effect”; in series [17], “Dose-dependent effect”; in the series with HUVEC [20] it was “Bld”. Also, the IC50 on Estrogen receptor beta is 0.18 µM; at Estrogen receptor, more than 5 µM.

The record behind these values is ChEMBL document CHEMBL4359812, “Nitric Oxide-Releasing Selective Estrogen Receptor Modulators: A Bifunctional Approach to Improve the Therapeutic Index” (J Med Chem, 2019).
